These results are taken from ChEMBL document CHEMBL3259562, “4-Alkyloxyimino derivatives of uridine-5'-triphosphate: distal modification of potent agonists as a strategy for molecular probes of P2Y2, P2Y4, and P2Y6 receptors” (J Med Chem, 2014).

Each structure is given as a SMILES string. Activity calls are given as the source filed them. The rule behind the calls is not given here. Bounds are passed on as bounds.

For test [1], the target named is T1, P2Y purinoceptor 4 (Homo sapiens, UniProt P51582). Kind of test: Agonist activity at human P2Y4 receptor expressed in human 1321N1 cells assessed as stimulation of [3H]inositol phosphate accumulation by liquid scintillation counting. In kind it is functional, cell-based. The method, boiled down:
(§1)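 Stable 1321N1 lines made by retroviral expression of each human receptor (parent cells lack P2YRs), seeded at 20000 cells/well two days ahead. Labelled 16 h with 1.0 μCi [3H]myo-inositol in serum-free, inositol-free DMEM. Agonist given in 100 mM Hepes pH 7.3/HBSS with 50 mM LiCl for 30 min at 37 °C. Stopped with ice-cold 50 mM formic acid, then neutralised. Total inositol phosphates taken off Dowex AG1-X8 and counted by scintillation.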

Test [2] addresses T2, P2Y purinoceptor 6 (Homo sapiens, UniProt Q15077). Kind of test: Agonist activity at human P2Y6 receptor expressed in human 1321N1 cells assessed as stimulation of [3H]inositol phosphate accumulation by liquid scintillation counting. In kind it is functional, cell-based. The method, boiled down: as §1
For test [3], the target named is T3, P2Y purinoceptor 2 (Homo sapiens, UniProt P41231). As to the kind of experiment: Agonist activity at human P2Y2 receptor expressed in human 1321N1 cells assessed as stimulation of [3H]inositol phosphate accumulation by liquid scintillation counting. Format: functional, cell-based. The method, boiled down: as §1
For test [4], the target named is T2, P2Y purinoceptor 6. As to the kind of experiment: Agonist activity at human P2Y6 receptor expressed in human 1321N1 cells by functional assay. Format: cell-based. An outline of the steps: as §1
The target in test [5] is T3, P2Y purinoceptor 2. Kind of test: Agonist activity at human P2Y2 receptor expressed in human 1321N1 cells by functional assay. Format: cell-based. An outline of the steps: as §1
Test [6] addresses T1, P2Y purinoceptor 4. Kind of test: Agonist activity at human P2Y4 receptor expressed in human 1321N1 cells by functional assay. In kind it is cell-based. An outline of the steps: as §1
Test [7] addresses T2, P2Y purinoceptor 6. Kind of test: Binding affinity to human P2Y6 receptor expressed in human 1321N1 cells assessed as fluorescence intensity at 100 nM for 30 mins by flow cytometry (FCM) binding assay in presence of 10 uM MRS2179 P2Y1R-selective antagonist. In kind it is cell-based. An outline of the steps: (§2)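 P2Y6R-1321N1 cells grown in DMEM with 5% FBS, used at 80% confluence. Preincubated 30 min with 100 μM α,β-methylene-ADP plus 10 μM competing ligand, then 100 nM fluorescent ligand for 20–30 min. Cells washed three times in ice-cold DPBS, detached with 0.2% EDTA and analysed by flow cytometry (FL-4 channel, 10,000 events). MFI corrected for autofluorescence and expressed relative to ligand alone (100%); n = 4, mean ± SEM.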

Test [8] deals with T2, P2Y purinoceptor 6. As to the kind of experiment: Binding affinity to human P2Y6 receptor expressed in human 1321N1 cells assessed as fluorescence intensity at 100 nM for 30 mins by flow cytometry (FCM) binding assay in presence of 100 uM ecto-nucleotidase inhibitor alpha, beta-methylene-adenosine 5'-diphosphate. In kind it is cell-based. The method, boiled down:
as §2
In general terms: Flow cytometry measures light scatter and fluorescence of single cells or particles in a stream.

The target of test [9] is T2, P2Y purinoceptor 6. Kind of test: Binding affinity to human P2Y6 receptor expressed in human 1321N1 cells assessed as fluorescence intensity at 1 uM for 30 mins by fluorescence microscopy in presence of 10 uM MRS2578 noncompetitive antagonist. In kind it is cell-based. The method, boiled down:
(§3)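 P2Y6R-1321N1 cells on glass coverslips at 80% confluence, given fresh medium and, where stated, 10 μM noncompetitive antagonist MRS2578 for 30 min at 37 °C. Fluorescent ligand then added to 1 μM final for 30 min at 37 °C. Cells washed with ice-cold PBS, mounted and imaged by fluorescence microscopy.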

Test [10] concerns the target T2, P2Y purinoceptor 6. Kind of test: Binding affinity to human P2Y6 receptor expressed in human 1321N1 cells assessed as fluorescence intensity at 100 nM for 30 mins by flow cytometry (FCM) binding assay in presence of 10 uM P1-(uridine 5'-)-P4-(N4-methoxycytidine5'-)[…] selective dinucleotide agonist. In kind it is cell-based. The method, boiled down: as §2

Test [11] deals with T2, P2Y purinoceptor 6. As to the kind of experiment: Binding affinity to human P2Y6 receptor expressed in human 1321N1 cells assessed as fluorescence intensity at 100 nM for 30 mins by flow cytometry (FCM) binding assay in presence of 10 uM suramin competitive antagonist. Format: cell-based. An outline of the steps: as §2
Test [12] concerns the target T2, P2Y purinoceptor 6. As to the kind of experiment: Binding affinity to human P2Y6 receptor expressed in human 1321N1 cells assessed as fluorescence intensity at 1 uM for 30 mins by fluorescence microscopy. In kind it is cell-based. The method, boiled down: as §3
The target in test [13] is T2, P2Y purinoceptor 6. As to the kind of experiment: Binding affinity to human P2Y6 receptor expressed in human 1321N1 cells assessed as fluorescence intensity at 100 nM for 30 mins by flow cytometry (FCM) binding assay in presence of 10 uM MRS2578 noncompetitive antagonist. Format: cell-based. The method, boiled down:
as §2

T2 sequence (Q15077 whole entry): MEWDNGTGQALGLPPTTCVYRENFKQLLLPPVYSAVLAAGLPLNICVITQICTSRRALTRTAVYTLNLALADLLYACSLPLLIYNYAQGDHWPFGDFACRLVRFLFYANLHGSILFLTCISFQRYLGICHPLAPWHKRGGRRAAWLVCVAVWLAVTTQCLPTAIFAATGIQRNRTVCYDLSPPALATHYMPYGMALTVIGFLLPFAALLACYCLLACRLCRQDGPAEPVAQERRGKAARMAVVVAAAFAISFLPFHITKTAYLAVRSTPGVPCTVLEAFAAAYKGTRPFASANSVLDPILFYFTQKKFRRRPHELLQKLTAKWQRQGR
T3 sequence (P41231 whole entry): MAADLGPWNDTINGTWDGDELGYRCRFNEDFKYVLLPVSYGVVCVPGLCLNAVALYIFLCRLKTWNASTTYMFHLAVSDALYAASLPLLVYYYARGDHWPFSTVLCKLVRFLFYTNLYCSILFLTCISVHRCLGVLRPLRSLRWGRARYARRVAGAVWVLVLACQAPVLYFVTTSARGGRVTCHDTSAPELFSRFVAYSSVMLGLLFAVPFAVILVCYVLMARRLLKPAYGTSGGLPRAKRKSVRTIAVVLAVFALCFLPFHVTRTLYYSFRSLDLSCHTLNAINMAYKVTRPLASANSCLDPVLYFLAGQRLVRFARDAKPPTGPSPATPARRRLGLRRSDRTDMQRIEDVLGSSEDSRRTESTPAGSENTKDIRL
T1 sequence (P51582 whole entry): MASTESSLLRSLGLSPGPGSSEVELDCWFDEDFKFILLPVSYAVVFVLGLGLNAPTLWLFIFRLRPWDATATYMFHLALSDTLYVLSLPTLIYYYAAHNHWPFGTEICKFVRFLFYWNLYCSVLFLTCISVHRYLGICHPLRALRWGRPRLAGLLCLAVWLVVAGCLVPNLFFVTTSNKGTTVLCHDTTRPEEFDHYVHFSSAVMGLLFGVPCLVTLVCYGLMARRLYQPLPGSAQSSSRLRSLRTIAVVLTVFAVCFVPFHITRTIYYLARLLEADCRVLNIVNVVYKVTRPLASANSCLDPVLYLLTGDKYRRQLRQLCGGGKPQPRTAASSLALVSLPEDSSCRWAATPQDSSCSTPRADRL

What is called EC50 is the concentration that produces a half-maximal response. As to `O=c1[nH]/c(=N\OCCCc2cccnc2)ccn1[C@@H]1O[C@H](COP(=O)(O)OP(=O)(O)OP(=O)(O)O)[C@@H](O)[C@H]1O`, the EC50 in test [1] is 300 nM; in test [2] it was 2950 nM; in test [3] it was 327 nM.
The corresponding values for `O=c1[nH]/c(=N\OCCCc2ccc(I)cc2)ccn1[C@@H]1O[C@H](COP(=O)(O)OP(=O)(O)OP(=O)(O)O)[C@@H](O)[C@H]1O` are 91 nM, 90 nM and 187 nM.
The corresponding values for `C#CCCNC(=O)COc1ccc(CCCO/N=c2/ccn([C@@H]3O[C@H](COP(=O)(O)OP(=O)(O)OP(=O)(O)O)[C@@H](O)[C@H]3O)c(=O)[nH]2)cc1` are 40 nM, 183 nM and 109 nM.
The corresponding values for `O=c1[nH]/c(=N\OCCCc2cccc(I)c2)ccn1[C@@H]1O[C@H](COP(=O)(O)OP(=O)(O)OP(=O)(O)O)[C@@H](O)[C@H]1O` are 114 nM, 299 nM and 325 nM.
Regarding `O=C(O)CCCO/N=c1/ccn([C@@H]2O[C@H](COP(=O)(O)OP(=O)(O)OP(=O)(O)O)[C@@H](O)[C@H]2O)c(=O)[nH]1`, the EC50 amounted to 470 nM in test [1], 697 nM in [2] and 299 nM in [3].
The corresponding values for `O=c1[nH]/c(=N\OCCCc2cccc([N+](=O)[O-])c2)ccn1[C@@H]1O[C@H](COP(=O)(O)OP(=O)(O)OP(=O)(O)O)[C@@H](O)[C@H]1O` are 95 nM, 9700 nM and 457 nM.
Consider `C#CCCCO/N=c1/ccn([C@@H]2O[C@H](COP(=O)(O)OP(=O)(O)OP(=O)(O)O)[C@@H](O)[C@H]2O)c(=O)[nH]1`, for which the concentration for a half-maximal effect (EC50) in test [1] worked out at 410 nM; in test [2] it was 3000 nM; in test [3], 168 nM.
As to `O=c1[nH]/c(=N\OCCCc2ccc(F)cc2)ccn1[C@@H]1O[C@H](COP(=O)(O)OP(=O)(O)OP(=O)(O)O)[C@@H](O)[C@H]1O`, the EC50 in test [1] was determined as 105 nM; in [2] it was 1210 nM; in [3] it was 547 nM.
On the same counts, the results for `N#CC(CCO/N=c1/ccn([C@@H]2O[C@H](COP(=O)(O)OP(=O)(O)OP(=O)(O)O)[C@@H](O)[C@H]2O)c(=O)[nH]1)(c1ccccc1)c1ccccc1` are 47 nM, 177 nM and 934 nM.
On the same counts, the results for `COc1ccc(CCCO/N=c2/ccn([C@@H]3O[C@H](COP(=O)(O)OP(=O)(O)OP(=O)(O)O)[C@@H](O)[C@H]3O)c(=O)[nH]2)cc1` are 23 nM, 277 nM and 47 nM.
Turning to `O=c1ccn([C@@H]2O[C@H](COP(=O)(O)OP(=O)(O)OP(=O)(O)OP(=O)(O)OC[C@H]3O[C@@H](n4cc/c(=N/OCCCc5ccccc5)[nH]c4=O)[C@H](O)[C@@H]3O)[C@@H](O)[C@H]2O)c(=O)[nH]1`, the EC50 stood at 332 nM in test [4], 389 nM in [5] and 93 nM in test [6].
`O=c1[nH]/c(=N\OCCCc2ccsc2)ccn1[C@@H]1O[C@H](COP(=O)(O)OP(=O)(O)OP(=O)(O)O)[C@@H](O)[C@H]1O`: the EC50 in test [1] was determined as 20 nM; in test [2], 164 nM; in [3] it was 103 nM.
On the same counts, the results for `O=c1[nH]/c(=N\OCCCc2ccc3ccccc3c2)ccn1[C@@H]1O[C@H](COP(=O)(O)OP(=O)(O)OP(=O)(O)O)[C@@H](O)[C@H]1O` are 128 nM, 90 nM and 139 nM.
Turning to `O=C(CCCCCNC(=O)COc1ccc(/C=C/c2ccc3n2[B-](F)(F)[N+]2=C(c4cccs4)C=CC2=C3)cc1)NCCCn1cc(CCNC(=O)COc2ccc(CCCO/N=c3/ccn([C@@H]4O[C@H](COP(=O)(O)OP(=O)(O)OP(=O)(O)O)[C@@H](O)[C@H]4O)c(=O)[nH]3)cc2)nn1`, the result in test [7], in test [8], in test [9] and in [12] was Active. In addition, the EC50 in [1] worked out at 70 nM; in [2], 23 nM; in test [3] it was 66 nM. Besides, the outcome in test [10], in [11] and in [13] was inactive.
Consider `O=c1[nH]/c(=N\OCCCc2ccc([N+](=O)[O-])cc2)ccn1[C@@H]1O[C@H](COP(=O)(O)OP(=O)(O)OP(=O)(O)O)[C@@H](O)[C@H]1O`, for which the values for the EC50 in test [1], in test [2] and in [3] were 84 nM, 1330 nM and 458 nM, respectively.
The corresponding values for `O=c1[nH]/c(=N\OCCCc2ccncc2)ccn1[C@@H]1O[C@H](COP(=O)(O)OP(=O)(O)OP(=O)(O)O)[C@@H](O)[C@H]1O` are 250 nM, 4280 nM and 285 nM.
The corresponding values for `O=c1[nH]/c(=N\OCCCCc2ccccc2)ccn1[C@@H]1O[C@H](COP(=O)(O)OP(=O)(O)OP(=O)(O)O)[C@@H](O)[C@H]1O` are 54 nM, 251 nM and 214 nM.
The corresponding values for `O=c1[nH]/c(=N\OCCOc2ccccc2)ccn1[C@@H]1O[C@H](COP(=O)(O)OP(=O)(O)OP(=O)(O)O)[C@@H](O)[C@H]1O` are 430 nM, 1780 nM and 3400 nM.
Regarding `N=c1ccc2c(-c3ccc(C(=O)NCCCCCCn4cc(CCNC(=O)COc5ccc(CCCO/N=c6/ccn([C@@H]7O[C@H](COP(=O)(O)OP(=O)(O)OP(=O)(O)O)[C@@H](O)[C@H]7O)c(=O)[nH]6)cc5)nn4)cc3C(=O)O)c3ccc(N)c(S(=O)(=O)O)c3oc-2c1S(=O)(=O)O`, the concentration giving a half-maximal response (EC50) in test [1] was determined as 200 nM; in [2] it was 334 nM; in [3], 577 nM.
Regarding `O=c1[nH]/c(=N\OCCCc2ccccc2)ccn1[C@@H]1O[C@H](COP(=O)(O)OP(=O)(O)OP(=O)(O)OP(=O)(O)OC[C@H]2O[C@@H](n3cc/c(=N/OCCCc4ccccc4)[nH]c3=O)[C@H](O)[C@@H]2O)[C@@H](O)[C@H]1O`, the results for the EC50 in test [4], in test [5] and in test [6] were > 10000 nM, > 10000 nM and 1330 nM, respectively.
As to `O=c1[nH]/c(=N\OCCCc2ccc(Br)cc2)ccn1[C@@H]1O[C@H](COP(=O)(O)OP(=O)(O)OP(=O)(O)O)[C@@H](O)[C@H]1O`, the figures for the EC50 in [1], in test [2] and in test [3] were 141 nM, 225 nM and 350 nM, respectively.
In the case of `O=c1[nH]/c(=N\OCCCc2cccc(F)c2)ccn1[C@@H]1O[C@H](COP(=O)(O)OP(=O)(O)OP(=O)(O)O)[C@@H](O)[C@H]1O`, the EC50 in [1] turned out to be 100 nM; in [2], 539 nM; in test [3], 190 nM.
